# Results: ChEMBL document CHEMBL1133462, “Discovery of novel and potent retinoic acid receptor alpha agonists: syntheses and evaluation of benzofuranyl-pyrrole and benzothiophenyl-pyrrole derivatives” (2000)
# How the values were obtained:
# [1] = target: T1, Retinoic acid receptor beta (Homo sapiens) (UniProt P10826); experiment: Relative transcriptional activation in COS cells expressing Retinoic acid receptor beta compared to ATRA; assay type: functional, cell-based
# T1 sequence (whole entry): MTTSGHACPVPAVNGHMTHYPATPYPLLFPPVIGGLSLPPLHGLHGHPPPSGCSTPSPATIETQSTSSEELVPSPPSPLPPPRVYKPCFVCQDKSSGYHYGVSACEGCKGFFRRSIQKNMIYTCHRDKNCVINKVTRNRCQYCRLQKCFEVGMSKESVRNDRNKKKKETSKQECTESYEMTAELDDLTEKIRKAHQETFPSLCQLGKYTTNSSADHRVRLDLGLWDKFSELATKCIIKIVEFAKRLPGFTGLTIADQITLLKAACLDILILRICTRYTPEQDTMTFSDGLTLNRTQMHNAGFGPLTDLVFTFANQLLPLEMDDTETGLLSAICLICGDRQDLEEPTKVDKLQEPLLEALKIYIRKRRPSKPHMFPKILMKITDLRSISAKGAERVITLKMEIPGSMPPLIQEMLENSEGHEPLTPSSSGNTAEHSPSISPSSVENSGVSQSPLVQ
# Procedure, shortened: (§1)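 COS-1 cells were lipofected with receptor and reporter vectors. After 4 h the medium was changed to DMEM/10% FBS for a further 20 h, then cells were reseeded at 3 × 10⁴/well. After 6 h, compounds were added in log dilutions from 3.0 × 10^-6 to 1.0 × 10^-10 M, in duplicate, for 48 h. Supernatant PLAP activity was measured. EC30 (concentration giving 30% of maximal response) was normalized to ATRA EC30. Values averaged from at least two experiments.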
# [2] = target: T2, Retinoic acid receptor alpha (Homo sapiens) (UniProt P10276); experiment: Relative transcriptional activation in COS cells expressing Retinoic acid receptor alpha compared to ATRA; assay type: functional, cell-based; procedure, shortened: as §1
# T2 sequence (whole entry): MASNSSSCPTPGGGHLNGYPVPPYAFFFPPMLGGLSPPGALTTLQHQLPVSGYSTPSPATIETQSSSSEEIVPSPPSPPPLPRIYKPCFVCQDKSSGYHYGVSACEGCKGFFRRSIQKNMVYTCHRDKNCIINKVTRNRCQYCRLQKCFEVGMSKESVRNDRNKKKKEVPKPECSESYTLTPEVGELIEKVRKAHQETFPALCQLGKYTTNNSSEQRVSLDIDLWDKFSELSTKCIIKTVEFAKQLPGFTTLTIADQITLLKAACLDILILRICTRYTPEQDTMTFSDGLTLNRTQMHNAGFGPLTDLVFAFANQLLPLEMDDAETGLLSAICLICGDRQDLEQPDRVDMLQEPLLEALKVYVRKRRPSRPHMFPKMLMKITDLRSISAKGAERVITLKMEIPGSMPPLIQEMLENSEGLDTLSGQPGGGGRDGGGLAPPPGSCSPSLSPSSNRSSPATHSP
# [3] = Inhibition of LPS-induced mouse B-lymphocyte proliferation (Mean of IC50/ATRA IC50); assay type: functional
# Procedure, shortened: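 BALB/c splenocytes at 1.2 × 10⁵ cells/well in RPMI-1640 with 50 µM 2-mercaptoethanol, 10% FBS and 5 µg/mL E. coli LPS. Compounds were tested in log dilutions from 1.0 × 10^-6 to 1.0 × 10^-12 M final, in triplicate, for 3 days at 37 °C and 5% CO₂. IC50 was fitted by nonlinear regression and divided by the ATRA IC50. Reported as mean ± SEM of triplicates.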
# [4] = target: T3, Retinoic acid receptor gamma (Homo sapiens) (UniProt P13631); experiment: Relative transcriptional activation in COS cells expressing Retinoic acid receptor gamma compared to ATRA; assay type: functional, cell-based; procedure, shortened: as §1
# T3 sequence (whole entry): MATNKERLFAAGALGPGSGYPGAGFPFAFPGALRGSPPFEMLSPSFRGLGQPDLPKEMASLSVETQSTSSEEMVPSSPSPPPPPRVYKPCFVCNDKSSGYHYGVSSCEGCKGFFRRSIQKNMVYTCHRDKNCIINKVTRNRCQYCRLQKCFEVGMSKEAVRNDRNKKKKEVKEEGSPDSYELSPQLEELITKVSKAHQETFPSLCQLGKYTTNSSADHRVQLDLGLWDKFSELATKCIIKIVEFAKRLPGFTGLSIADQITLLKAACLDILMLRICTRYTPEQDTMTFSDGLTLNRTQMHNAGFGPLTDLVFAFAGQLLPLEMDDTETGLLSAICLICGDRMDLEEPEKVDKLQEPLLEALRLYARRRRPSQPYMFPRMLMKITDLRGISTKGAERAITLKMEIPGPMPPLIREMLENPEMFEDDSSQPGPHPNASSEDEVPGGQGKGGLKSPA
# [5] = target: T2, Retinoic acid receptor alpha (Homo sapiens); experiment: Inhibition of [3H]-ATRA binding to Retinoic acid receptor alpha (RAR-alpha)
# Procedure, shortened: (§2)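 Competitive binding of [³H]ATRA to individual RAR subtypes. Each IC50 was divided by the ATRA IC50 to give a relative IC50. Reported as mean ± SEM, averaged from at least two experiments.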
# [6] = target: T1, Retinoic acid receptor beta (Homo sapiens); experiment: Inhibition of [3H]ATRA binding to Retinoic acid receptor beta (RAR-beta); procedure, shortened: as §2
Relative EC30 [1] [nM],Relative EC30 [2] [nM],Relative EC30 [4] [nM],Relative IC50 [5] [nM],Relative IC50 [6] [nM],Compound,Relative IC50 [3]
730,6,3700,15,,COc1ccc(C)c2oc(-c3ccc(-c4ccc(C(=O)O)cc4)[nH]3)cc12,4.7
1300,2.4,2900,62,,Cc1cc(C)c2sc(-c3ccc(-c4ccc(C(=O)O)cc4)[nH]3)cc2c1,3.6
160,3.1,2000,12,,Cc1ccc2cc(-c3ccc(-c4ccc(C(=O)O)cc4)[nH]3)oc2c1C,2.4
380,1,890,16,,Cc1cc(C)c2oc(-c3ccc(-c4ccc(C(=O)O)cc4)[nH]3)cc2c1,1.2
200,2,480,9.4,,Cc1cc(C)c2oc(-c3ccc(-c4ccc(C(=O)O)cc4)[nH]3)cc2c1C,2.2
92,0.8,1000,1.6,,Cc1cccc2cc(-c3ccc(-c4ccc(C(=O)O)cc4)[nH]3)oc12,0.98
130,1.3,840,6.1,,Cc1ccc(C)c2sc(-c3ccc(-c4ccc(C(=O)O)cc4)[nH]3)cc12,0.75
25,0.37,240,1.4,490,Cc1ccc(C)c2oc(-c3ccc(-c4ccc(C(=O)O)cc4)[nH]3)cc12,0.76
110,0.7,820,1.5,690,O=C(O)c1ccc(-c2ccc(-c3cc4c(Cl)ccc(Cl)c4o3)[nH]2)cc1,1.3
8.5,0.29,110,1.9,500,O=C(O)c1ccc(-c2ccc(-c3cc4c(C(F)(F)F)ccc(F)c4o3)[nH]2)cc1,0.37
